Activity calls are given as the source filed them. The rule behind the calls is not given here.
Assays:
[1] = Effect on ER-alpha protein level in human MCF7:WS8 cells at 1 nM after 24 hrs by Western blot analysis; assay type: functional
Method in brief: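 Cells estrogen-starved 3 days in phenol red-free RPMI 1640, 3 million seeded per 10 cm dish, treated 24 h. Lysates (20 μg protein by BCA) run on 4–12% Bis-Tris gels, blotted to nitrocellulose, probed with rabbit anti-ERα and anti-β-actin, detected by ECL. Densitometry normalized to β-actin, background subtracted, vehicle = 100%. Three independent experiments.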

[2] = target: T1, Estrogen receptor (Homo sapiens) (UniProt P03372); experiment: Antagonist activity at ER in human MCF7:WS8 cells assessed as inhibition of estradiol-induced cell growth by measuring DNA level after 7 days treated at highesy drug concentration by fluorescence analysis; assay type: cell-based
T1 sequence (whole entry): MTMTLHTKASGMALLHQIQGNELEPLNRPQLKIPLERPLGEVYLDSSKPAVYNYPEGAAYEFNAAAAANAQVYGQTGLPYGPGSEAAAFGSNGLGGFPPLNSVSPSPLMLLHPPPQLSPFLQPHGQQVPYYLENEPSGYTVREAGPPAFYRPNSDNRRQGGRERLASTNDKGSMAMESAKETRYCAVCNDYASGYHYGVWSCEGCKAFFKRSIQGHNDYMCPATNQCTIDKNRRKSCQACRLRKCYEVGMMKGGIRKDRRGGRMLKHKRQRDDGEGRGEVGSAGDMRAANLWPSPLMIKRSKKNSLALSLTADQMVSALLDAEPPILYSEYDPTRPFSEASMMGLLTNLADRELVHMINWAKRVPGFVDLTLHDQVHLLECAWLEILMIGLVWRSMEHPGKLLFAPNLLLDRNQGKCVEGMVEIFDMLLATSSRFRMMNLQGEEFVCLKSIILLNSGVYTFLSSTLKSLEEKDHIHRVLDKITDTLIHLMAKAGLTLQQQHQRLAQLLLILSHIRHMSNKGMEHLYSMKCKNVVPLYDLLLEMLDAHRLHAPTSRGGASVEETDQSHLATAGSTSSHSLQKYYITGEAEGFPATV

[3] = target: T1, Estrogen receptor (Homo sapiens); experiment: Agonist activity at ER in human MCF7:WS8 cells assessed as increase in cell growth by measuring DNA level at 10^-6 M after 7 days by fluorescence analysis; assay type: cell-based
Method in brief: (§1)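 MCF-7:WS8 cells kept 3 days in phenol red-free RPMI 1640 with 10% charcoal-stripped serum, then seeded at 10 000 cells/well. Next day treated with serial dilutions (10–12 to 10–6 M) or single therapeutic-level concentrations in estrogen-free medium. Medium changed every 2 days, 7 days total, triplicate points.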

[4] = target: T1, Estrogen receptor (Homo sapiens); experiment: Agonist activity at ER in human MCF7:WS8 cells assessed as increase in pS2 gene expression at 10^-6 M after 48 hrs by RT-PCR analysis; assay type: cell-based
Method in brief: (§2)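 After 3 days estrogen starvation, MCF-7:WS8 cells were seeded at 300 000 cells/well and treated for 48 h, then harvested in Trizol. pS2, GREB1 and PgR mRNA measured by real-time PCR with primers checked by single-peak dissociation curves.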

[5] = target: T1, Estrogen receptor (Homo sapiens); experiment: Agonist activity at ER in human MCF7:WS8 cells assessed as increase in GREB1 gene expression at 10^-6 M after 48 hrs by RT-PCR analysis; assay type: cell-based; method in brief: as §2
[6] = target: T1, Estrogen receptor (Homo sapiens); experiment: Agonist activity at ER in human MCF7:WS8 cells assessed as increase in PgR gene expression at 10^-6 M after 48 hrs by RT-PCR analysis; assay type: cell-based; method in brief: as §2
[7] = target: T1, Estrogen receptor (Homo sapiens); experiment: Antagonist activity at ER in human MCF7:WS8 cells assessed as inhibition of estradiol-induced cell growth by measuring DNA level at 10^-6 M after 7 days by fluorescence analysis; assay type: cell-based
[8] = target: T1, Estrogen receptor (Homo sapiens); experiment: Antagonist activity at ER in human MCF7:WS8 cells assessed as inhibition of estradiol-induced cell growth by measuring DNA level after 7 days by fluorescence analysis; assay type: cell-based; settings: concentration not given here
[9] = target: T1, Estrogen receptor (Homo sapiens); experiment: Agonist activity at ER in human MCF7:WS8 cells assessed as cell growth by measuring DNA level at 1.17 X 10^-9 M after 7 days by fluorescence analysis; assay type: cell-based; method in brief: as §1
[10] = target: T1, Estrogen receptor (Homo sapiens); experiment: Agonist activity at ER in human MCF7:WS8 cells assessed as cell growth by measuring DNA level at 0.56 X 10^-9 M after 7 days by fluorescence analysis; assay type: cell-based; method in brief: as §1

Structure (SMILES)	inhibition [2]	Activity [3]	Activity [4]	Activity [5]	Activity [6]	inhibition [7]	inhibition [8]	Activity [9]	Activity [10]	Activity [1]
C[C@]12CC[C@@H]3c4ccc(O)cc4CC[C@H]3[C@@H]1CC[C@@H]2O [ESTRADIOL]										60%
CCC(=C(c1ccc(O)cc1)c1ccc(O)cc1)c1ccccc1	20%	Active	Active	Active	Active					
CCC(=C(c1ccc(O)cc1)c1ccc(O)cc1)c1ccc(O)cc1	20%		Active	Active	Active					
CNCCOc1ccc2c(c1)CCCC(c1ccccc1)=C2c1ccc(O)cc1	10%		Active	Active	Active		10%	inactive		
CN(C)CCOc1ccc2c(c1)CCCC(c1ccccc1)=C2c1ccc(O)cc1	20%	Active	Active	Active	Active				inactive	

More lines, main results first:

inhibition [2]	Activity [3]	Activity [4]	Activity [5]	Activity [6]	inhibition [7]	inhibition [8]	Activity [9]	Activity [10]	Structure (SMILES)	Activity [1]
20%	Active	Active	Active	Active					CCOc1ccc2c(c1)CCCC(c1ccccc1)=C2c1ccc(O)cc1	
20%	Active	Active	Active	Active	20%				CCOc1ccc(C2=C(c3ccccc3)CCCc3cc(O)ccc32)cc1	
20%	Active	Active	Active	Active					COc1ccc2c(c1)CCCC(c1ccccc1)=C2c1ccc(O)cc1	
20%	Active	Active	Active	Active					COc1ccc(C2=C(c3ccccc3)CCCc3cc(O)ccc32)cc1	
